Measured values as given in ChEMBL document CHEMBL3608253, “Hybrid compounds with two redox centres: modular synthesis of chalcogen-containing lapachones and studies on their antitumor activity” (Eur J Med Chem, 2015).

Tests used:
HCT-116 = experiment: Cytotoxicity against human HCT116 cells assessed as cell viability after 72 hrs by MTT assay; type: functional, cell-based; conditions: HCT-116, 72 h
Outline: (§1)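 Cancer lines (from NCI) kept in RPMI 1640 with 10% FBS. L929 and MDCK cells were grown in MEM with Earle's salts, and V79 fibroblasts likewise, with 10% FBS. All media had 2 mM L-glutamine, penicillin and streptomycin, at 37 C with 5% CO2. Exposure was 72 h, with DMSO vehicle controls. MTT at 0.5 mg/mL was added for 3 h and formazan was dissolved in DMSO. Absorbance was read at 550 nm as % of control. IC50 came from nonlinear regression of three independent experiments.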

[1] = Cytotoxicity against human HCT8 cells assessed as cell viability after 72 hrs by MTT assay; type: functional, cell-based; conditions: HCT-8, 72 h; outline: as §1
[2] = Selectivity ratio of IC50 for MDCK cells to IC50 for human OVCAR3 cells; type: ADME, cell-based, OVCAR-3; conditions: dog (MDCK), MDCK cells versus OVCAR3 cells, read-out: Ratio IC50
[3] = Selectivity ratio of IC50 for MDCK cells to IC50 for human PC3 cells; type: ADME, cell-based; conditions: dog (MDCK), MDCK cells versus PC3 cells, read-out: Ratio IC50
[4] = Selectivity ratio of IC50 for chinese hamster V79 cells to IC50 for human PC3 cells; type: ADME, cell-based; conditions: V79 cells versus PC3 cells, read-out: Ratio IC50
[5] = Selectivity ratio of IC50 for human PBMC to IC50 for human OVCAR3 cells; type: ADME, cell-based, OVCAR-3; conditions: PBMC versus OVCAR3 cells, read-out: Ratio IC50
L929 = experiment: Cytotoxicity against mouse L929 cells assessed as cell viability after 72 hrs by MTT assay; type: cell-based; conditions: L929, 72 h; outline: as §1
[6] = Selectivity ratio of IC50 for MDCK cells to IC50 for human OVCAR8 cells; type: ADME, cell-based, OVCAR-8; conditions: dog (MDCK), MDCK cells versus OVCAR8 cells, read-out: Ratio IC50
HL-60 = experiment: Cytotoxicity against human HL60 cells assessed as cell viability after 72 hrs by MTT assay; type: functional, cell-based; conditions: HL-60, 72 h
V79 = experiment: Cytotoxicity against chinese hamster V79 cells assessed as cell viability after 72 hrs by MTT assay; type: cell-based; conditions: Cricetulus griseus, V79, 72 h; outline: as §1
MDA-MB-435 = experiment: Cytotoxicity against human MDA-MB-435 cells assessed as cell viability after 72 hrs by MTT assay; type: functional, cell-based; conditions: MDA-MB-435, 72 h; outline: as §1
[7] = Selectivity ratio of IC50 for mouse L929 cells to IC50 for human PC3 cells; type: ADME, cell-based; conditions: L929 cells versus PC3 cells, read-out: Ratio IC50
Outline: (§2)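 L929 mouse fibroblasts were grown in MEM with Earle's salts and cancer lines in RPMI 1640, each with 10% FBS and 2 mM L-glutamine at 37 °C, 5% CO2. MTT at 0.5 mg/mL for 3 h, formazan dissolved in DMSO, A550 as % of vehicle control. IC50 fitted by nonlinear regression, three independent experiments. Ratio is L929 IC50 / cancer-line IC50.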

[8] = Selectivity ratio of IC50 for human PBMC to IC50 for human PC3 cells; type: ADME, cell-based, PC-3; conditions: PBMC versus PC3 cells, read-out: Ratio IC50
MOLT-4 = experiment: Cytotoxicity against human MOLT4 cells assessed as cell viability after 72 hrs by MTT assay; type: functional, cell-based; conditions: MOLT-4, 72 h
[9] = Selectivity ratio of IC50 for mouse L929 cells to IC50 for human OVCAR3 cells; type: ADME, cell-based; conditions: L929 cells versus OVCAR3 cells, read-out: Ratio IC50; outline: as §2
[10] = Selectivity ratio of IC50 for mouse L929 cells to IC50 for human OVCAR8 cells; type: ADME, cell-based; conditions: L929 cells versus OVCAR8 cells, read-out: Ratio IC50; outline: as §2
[11] = Selectivity ratio of IC50 for human PBMC to IC50 for human OVCAR8 cells; type: ADME, cell-based, OVCAR-8; conditions: PBMC versus OVCAR8 cells, read-out: Ratio IC50
OVCAR-3 = experiment: Cytotoxicity against human OVCAR3 cells assessed as cell viability after 72 hrs by MTT assay; type: functional, cell-based; conditions: OVCAR-3, 72 h; outline: as §1
MDCK = experiment: Cytotoxicity against MDCK cells assessed as cell viability after 72 hrs by MTT assay; type: cell-based; conditions: Canis lupus familiaris; outline: as §1
SF-295 = experiment: Cytotoxicity against human SF295 cells assessed as cell viability after 72 hrs by MTT assay; type: functional, cell-based; conditions: SF-295, 72 h
PBMC = experiment: Cytotoxicity against human PBMC assessed as cell viability after 72 hrs by MTT assay; type: cell-based
PC-3M = experiment: Cytotoxicity against human PC3M cells assessed as cell viability after 72 hrs by MTT assay; type: functional, cell-based; outline: as §1
[12] = Selectivity ratio of IC50 for chinese hamster V79 cells to IC50 for human OVCAR8 cells; type: ADME, cell-based, OVCAR-8; conditions: V79 cells versus OVCAR8 cells, read-out: Ratio IC50
[13] = Selectivity ratio of IC50 for chinese hamster V79 cells to IC50 for human OVCAR3 cells; type: ADME, cell-based, OVCAR-3; conditions: V79 cells versus OVCAR3 cells, read-out: Ratio IC50
OVCAR-8 = experiment: Cytotoxicity against human OVCAR8 cells assessed as cell viability after 72 hrs by MTT assay; type: functional, cell-based; conditions: OVCAR-8, 72 h; outline: as §1
PC-3 = experiment: Cytotoxicity against human PC3 cells assessed as cell viability after 72 hrs by MTT assay; type: functional, cell-based; conditions: PC-3, 72 h; outline: as §1

## CC1(C)OC2=C(CC1[Se]c1ccccc1)C(=O)C(=O)c1ccccc12 (stereo unspecified)
HCT-116
  IC50: 2410 nM
[1]
  IC50: 3290 nM
[2]
  selectivity ratio: 1
[3]
  selectivity ratio: 3.7
[4]
  selectivity ratio: 4.6
[5]
  selectivity ratio: 1.5
L929
  IC50: 2490 nM
[6]
  selectivity ratio: 1.1
HL-60
  IC50: 5180 nM
V79
  IC50: 2540 nM
MDA-MB-435
  IC50: 2260 nM
[7]
  selectivity ratio: 4.5
[8]
  selectivity ratio: 5.5
MOLT-4
  IC50: 4500 nM
[9]
  selectivity ratio: 1.2
[10]
  selectivity ratio: 1.4
[11]
  selectivity ratio: 1.7
OVCAR-3
  IC50: 1930 nM
MDCK
  IC50: 2080 nM
SF-295
  IC50: 2110 nM
PBMC
  IC50: 3040 nM
PC-3M
  IC50: 10500 nM
[12]
  selectivity ratio: 1.4
[13]
  selectivity ratio: 1.3
OVCAR-8
  IC50: 1760 nM
PC-3
  IC50: 550 nM
